Data published in ChEMBL document CHEMBL1129660, “Studies on 6-aminoquinolones: synthesis and antibacterial evaluation of 6-amino-8-methylquinolones” (J Med Chem, 1996).
In brackets after ≈: the same amount, converted by molar mass.

Legend:
Assay type in all cases: functional
Enterococcus faecalis = assay: Antibacterial activity tested against Streptococcus faecalis LEP Br
In short: (§1)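 MICs (µg/mL) determined by conventional agar dilution against a panel of eight Gram-negative and five Gram-positive reference strains.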

Klebsiella pneumoniae = assay: Antibacterial activity tested against Klebsiella pneumoniae (Klebsiella pneumoniae) ATCC 10031; in short: as §1
[1] = Geometric mean of antibacterial activity (Gram -ve bacteria) of the compound
In short: (§2)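 Geometric means calculated from agar-dilution MICs (µg/mL), taken separately across the five Gram-positive and the eight Gram-negative panel strains.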

[2] = tested on: Staphylococcus epidermidis; assay: Antibacterial activity tested against Staphylococcus epidermidis HCF Berset C; in short: as §1
Escherichia coli [3] = assay: Antibacterial activity tested against Escherichia coli ISF 432; in short: as §1
Providencia stuartii = assay: Antibacterial activity tested against Providencia stuartii CNUR 5; in short: as §1
[4] = tested on: Staphylococcus epidermidis; assay: Antibacterial activity tested against Staphylococcus epidermidis CPHL A2; in short: as §1
Staphylococcus aureus [5] = assay: Antibacterial activity against Staphylococcus aureus MPR 5; in short: as §1
Escherichia coli [6] = assay: Antibacterial activity tested against Escherichia coli ATCC 8739; in short: as §1
Staphylococcus aureus [7] = assay: Antibacterial activity against Staphylococcus aureus ATCC 6538; in short: as §1
Shigella = assay: Antibacterial activity tested against Shigella enteritidis; in short: as §1
Bacteria = assay: Geometric mean of antibacterial activity (Gram +ve bacteria) of the compound; in short: as §2
Enterobacter cloacae = assay: Antibacterial activity tested against Enterobacter cloacae OMNFI 174
Pseudomonas aeruginosa = assay: Antibacterial activity tested against P. ae (Pseudomonas aeruginosa) ATCC 9027; in short: as §1
Proteus vulgaris = assay: Antibacterial activity tested against Proteus vulgaris CNUR 5; in short: as §1

SMILES | MIC (Enterococcus faecalis) | MIC (Klebsiella pneumoniae) | Geometric mean [1] | MIC [2] | MIC (Escherichia coli [3]) | MIC (Providencia stuartii) | MIC [4] | MIC (Staphylococcus aureus [5]) | MIC (Escherichia coli [6]) | MIC (Staphylococcus aureus [7]) | MIC (Shigella) | Geometric mean (Bacteria) | MIC (Enterobacter cloacae) | MIC (Pseudomonas aeruginosa) | MIC (Proteus vulgaris)
COc1ccc(-n2cc(C(=O)O)c(=O)c3cc(N)c(N4CCN(C)CC4)c(C)c32)cc1 | 128 µg/mL (≈ 303 µM) | 16 µg/mL (≈ 37.9 µM) | 76.109 | 64 µg/mL (≈ 151 µM) | 16 µg/mL (≈ 37.9 µM) | 128 µg/mL (≈ 303 µM) | 128 µg/mL (≈ 303 µM) | 64 µg/mL (≈ 151 µM) | > 128 µg/mL | 64 µg/mL (≈ 151 µM) | > 128 µg/mL | 84.45 | > 128 µg/mL | > 128 µg/mL | 128 µg/mL (≈ 303 µM)
Cc1c(N2CCC3CCCCC3C2)c(N)cc2c(=O)c(C(=O)O)cn(C3CC3)c12 (stereo not given) | 2 µg/mL (≈ 5.06 µM) | 0.125 µg/mL (≈ 0.316 µM) | 4 | 0.125 µg/mL (≈ 0.316 µM) | 4 µg/mL (≈ 10.1 µM) | 1 µg/mL (≈ 2.53 µM) | 0.25 µg/mL (≈ 0.632 µM) | 0.06 µg/mL (≈ 0.152 µM) | 4 µg/mL (≈ 10.1 µM) | 0.06 µg/mL (≈ 0.152 µM) | 2 µg/mL (≈ 5.06 µM) | 0.186 | 4 µg/mL (≈ 10.1 µM) | 64 µg/mL (≈ 162 µM) | 64 µg/mL (≈ 162 µM)
Cc1c(N2CCCC(C)(C)C2)c(N)cc2c(=O)c(C(=O)O)cn(C3CC3)c12 | 16 µg/mL (≈ 43.3 µM) | 0.5 µg/mL (≈ 1.35 µM) | 6.17 | 1 µg/mL (≈ 2.71 µM) | 0.5 µg/mL (≈ 1.35 µM) | 8 µg/mL (≈ 21.7 µM) | 1 µg/mL (≈ 2.71 µM) | 0.5 µg/mL (≈ 1.35 µM) | 0.5 µg/mL (≈ 1.35 µM) | 0.5 µg/mL (≈ 1.35 µM) | 16 µg/mL (≈ 43.3 µM) | 1.132 | 16 µg/mL (≈ 43.3 µM) | 64 µg/mL (≈ 173 µM) | > 128 µg/mL
Cc1c(N2CCCC(C)C2)c(N)cc2c(=O)c(C(=O)O)cn(C3CC3)c12 (stereo not given) | 2 µg/mL (≈ 5.63 µM) | 0.03 µg/mL (≈ 0.0844 µM) | 0.414 | 0.25 µg/mL (≈ 0.703 µM) | 0.03 µg/mL (≈ 0.0844 µM) | 0.25 µg/mL (≈ 0.703 µM) | 0.125 µg/mL (≈ 0.352 µM) | 0.06 µg/mL (≈ 0.169 µM) | 0.03 µg/mL (≈ 0.0844 µM) | 0.03 µg/mL (≈ 0.0844 µM) | 1 µg/mL (≈ 2.81 µM) | 0.162 | 1 µg/mL (≈ 2.81 µM) | 4 µg/mL (≈ 11.3 µM) | 32 µg/mL (≈ 90 µM)
Cc1c(N2CCc3ccccc3C2)c([N+](=O)[O-])cc2c(=O)c(C(=O)O)cn(C3CC3)c12 | 4 µg/mL (≈ 9.54 µM) | 64 µg/mL (≈ 153 µM) | 45.25 | 2 µg/mL (≈ 4.77 µM) | 4 µg/mL (≈ 9.54 µM) | 64 µg/mL (≈ 153 µM) | 4 µg/mL (≈ 9.54 µM) | 0.25 µg/mL (≈ 0.596 µM) | 64 µg/mL (≈ 153 µM) | 64 µg/mL (≈ 153 µM) | 64 µg/mL (≈ 153 µM) | 3.482 | 64 µg/mL (≈ 153 µM) | 64 µg/mL (≈ 153 µM) | 64 µg/mL (≈ 153 µM)
Cc1c(N2CCN(C)CC2)c(F)cc2c(=O)c(C(=O)O)cn(C3CC3)c12 | 1 µg/mL (≈ 2.78 µM) | 0.03 µg/mL (≈ 0.0835 µM) | 0.145 | 0.25 µg/mL (≈ 0.696 µM) | 0.03 µg/mL (≈ 0.0835 µM) | 2 µg/mL (≈ 5.56 µM) | 0.25 µg/mL (≈ 0.696 µM) | 0.03 µg/mL (≈ 0.0835 µM) | 0.03 µg/mL (≈ 0.0835 µM) | 0.06 µg/mL (≈ 0.167 µM) | 0.03 µg/mL (≈ 0.0835 µM) | 0.162 | 0.03 µg/mL (≈ 0.0835 µM) | 2 µg/mL (≈ 5.56 µM) | 2 µg/mL (≈ 5.56 µM)
CC1CN(c2cc3c(cc2N)c(=O)c(C(=O)O)cn3C2CC2)CC(C)(C)N1 (stereo not given) | 32 µg/mL (≈ 86.4 µM) | 0.03 µg/mL (≈ 0.081 µM) | 0.451 | 4 µg/mL (≈ 10.8 µM) | 0.03 µg/mL (≈ 0.081 µM) | 4 µg/mL (≈ 10.8 µM) | 2 µg/mL (≈ 5.4 µM) | 8 µg/mL (≈ 21.6 µM) | 0.03 µg/mL (≈ 0.081 µM) | 8 µg/mL (≈ 21.6 µM) | 0.25 µg/mL (≈ 0.675 µM) | 6.964 | 0.5 µg/mL (≈ 1.35 µM) | 2 µg/mL (≈ 5.4 µM) | 64 µg/mL (≈ 173 µM)
Nc1cc2c(=O)c(C(=O)O)cn(C3CC3)c2cc1N1CCCC1 | 128 µg/mL (≈ 408 µM) | 0.25 µg/mL (≈ 0.798 µM) | 6.73 | 128 µg/mL (≈ 408 µM) | 0.25 µg/mL (≈ 0.798 µM) | 128 µg/mL (≈ 408 µM) | 128 µg/mL (≈ 408 µM) | 128 µg/mL (≈ 408 µM) | 0.25 µg/mL (≈ 0.798 µM) | 128 µg/mL (≈ 408 µM) | 16 µg/mL (≈ 51.1 µM) | 128 | 8 µg/mL (≈ 25.5 µM) | 128 µg/mL (≈ 408 µM) | 128 µg/mL (≈ 408 µM)
Cc1c(N2CCNCC2)c(N)cc2c(=O)c(C(=O)O)cn(C3CC3)c12 | 16 µg/mL (≈ 46.7 µM) | 0.03 µg/mL (≈ 0.0876 µM) | 0.158 | 8 µg/mL (≈ 23.4 µM) | 0.03 µg/mL (≈ 0.0876 µM) | 2 µg/mL (≈ 5.84 µM) | 4 µg/mL (≈ 11.7 µM) | 4 µg/mL (≈ 11.7 µM) | 0.03 µg/mL (≈ 0.0876 µM) | 2 µg/mL (≈ 5.84 µM) | 0.03 µg/mL (≈ 0.0876 µM) | 5.28 | 0.06 µg/mL (≈ 0.175 µM) | 1 µg/mL (≈ 2.92 µM) | 4 µg/mL (≈ 11.7 µM)
Cc1c(N2CCCC2)c(N)cc2c(=O)c(C(=O)O)cn(C3CC3)c12 | 64 µg/mL (≈ 195 µM) | 0.5 µg/mL (≈ 1.53 µM) | 22.627 | 16 µg/mL (≈ 48.9 µM) | 1 µg/mL (≈ 3.05 µM) | 64 µg/mL (≈ 195 µM) | 16 µg/mL (≈ 48.9 µM) | 4 µg/mL (≈ 12.2 µM) | 32 µg/mL (≈ 97.7 µM) | 4 µg/mL (≈ 12.2 µM) | 64 µg/mL (≈ 195 µM) | 12.12 | 64 µg/mL (≈ 195 µM) | > 128 µg/mL | > 128 µg/mL
Cc1c(N2CCNC(C)C2)c(N)cc2c(=O)c(C(=O)O)cn(C3CC3)c12 (stereo not given) | 4 µg/mL (≈ 11.2 µM) | 0.03 µg/mL (≈ 0.0842 µM) | 0.225 | 1 µg/mL (≈ 2.81 µM) | 0.03 µg/mL (≈ 0.0842 µM) | 2 µg/mL (≈ 5.61 µM) | 1 µg/mL (≈ 2.81 µM) | 1 µg/mL (≈ 2.81 µM) | 0.125 µg/mL (≈ 0.351 µM) | 1 µg/mL (≈ 2.81 µM) | 0.06 µg/mL (≈ 0.168 µM) | 1.319 | 0.125 µg/mL (≈ 0.351 µM) | 1 µg/mL (≈ 2.81 µM) | 4 µg/mL (≈ 11.2 µM)
